Key:
[1] = biological target: NAD(P)H dehydrogenase [quinone] 1 (Homo sapiens) (UniProt P15559); assay: Activity at human recombinant NQO1 assessed as initial rate of cytochrome c reduction during the first 0 to 30 s by spectrophotometry
[2] = biological target: NAD(P)H dehydrogenase [quinone] 1 (Homo sapiens) (UniProt P15559); assay: Activity at human recombinant NQO1 assessed as average rate of irreversible NADH oxidation after 30 to 40 mins by HPLC analysis
Outline: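 Recombinant human NQO1 incubated with 50 µM quinone and 200 µM NADH in 25 mM Tris-HCl pH 7.4, 30–40 min at 22 °C. Reverse-phase C18 HPLC with methanol/10 mM potassium phosphate pH 6.0 gradient; NADH oxidation quantified at 340 nm. Average rate expressed as µmol NADH oxidized/min/mg NQO1.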

Sequence of NAD(P)H dehydrogenase [quinone] 1 (Homo sapiens) (P15559 whole entry): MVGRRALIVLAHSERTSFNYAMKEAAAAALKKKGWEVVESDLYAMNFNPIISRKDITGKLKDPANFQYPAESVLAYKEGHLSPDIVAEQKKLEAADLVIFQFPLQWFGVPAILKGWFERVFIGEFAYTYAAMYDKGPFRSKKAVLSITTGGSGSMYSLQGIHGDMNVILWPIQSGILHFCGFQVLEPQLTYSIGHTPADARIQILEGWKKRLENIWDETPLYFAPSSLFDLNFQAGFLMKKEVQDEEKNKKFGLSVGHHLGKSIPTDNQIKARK

SMILES	Activity [1]	Activity [2]
CC1=CC(=O)c2ccccc2C1=O	1220 µmol/min/mg	
COC1=CC(=O)c2c(c(CO)nn2C)C1=O	247 µmol/min/mg	38.1 µmol/min/mg
COC1=CC(=O)c2onc(C)c2C1=O	290 µmol/min/mg	27.6 µmol/min/mg
COC1=CC(=O)c2oc(CO)c(C)c2C1=O	1020 µmol/min/mg	80.8 µmol/min/mg
COC1=CC(=O)c2c(c(C)nn2C)C1=O	55.3 µmol/min/mg	19.6 µmol/min/mg
COC1=CC(=O)c2c(c(CO)c(C)n2C)C1=O		1.25 µmol/min/mg
COC1=CC(=O)c2oc(C)c(C(C)O)c2C1=O (stereo not given)	585 µmol/min/mg	87.9 µmol/min/mg
COC1=CC(=O)c2c(c(C)c(CO)n2C)C1=O		2.49 µmol/min/mg

Continued, values first:

Activity [1]	Activity [2]	SMILES
897 µmol/min/mg	27.4 µmol/min/mg	COC1=CC(=O)c2sc(C=O)cc2C1=O
468 µmol/min/mg		COC1=CC(=O)c2sc(CO)c(C)c2C1=O
236 µmol/min/mg		COC1=CC(=O)c2sc(C)c(CO)c2C1=O
553 µmol/min/mg	5.51 µmol/min/mg	COC1=CC(=O)c2sc(C)cc2C1=O
927 µmol/min/mg	63.8 µmol/min/mg	COC1=CC(=O)c2sc(CO)cc2C1=O
555 µmol/min/mg	53.9 µmol/min/mg	COC(=O)c1cc2c(s1)C(=O)C=C(OC)C2=O
900 µmol/min/mg	24.5 µmol/min/mg	COC1=CC(=O)c2sc(COC(C)=O)cc2C1=O
